# Compound activity deposited in PubChem by several laboratories.
# An excerpt weighted towards active compounds, which were near 1.3% of everything screened.
# proCasp7 act: procaspase-7 activators, primary screen, counter-screen for procaspase-3 activator project, biochemical, absorbance, HTS, human | recombinant procaspase-7, Ac-DEVD-pNA absorbance 405 nm; D23A/D198A/D206A triple mutant, cannot self-cleave; scale: DMSO 0, 5 µM enzyme 100 | activation, % at 8.5 µM | actives 0.093% (n = 330,000);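 active = percent activation above the screen-wide mean plus 3 SD, cut at about 25% in these data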
# Target sequence (P55210 whole entry D23A/D198A/D206A): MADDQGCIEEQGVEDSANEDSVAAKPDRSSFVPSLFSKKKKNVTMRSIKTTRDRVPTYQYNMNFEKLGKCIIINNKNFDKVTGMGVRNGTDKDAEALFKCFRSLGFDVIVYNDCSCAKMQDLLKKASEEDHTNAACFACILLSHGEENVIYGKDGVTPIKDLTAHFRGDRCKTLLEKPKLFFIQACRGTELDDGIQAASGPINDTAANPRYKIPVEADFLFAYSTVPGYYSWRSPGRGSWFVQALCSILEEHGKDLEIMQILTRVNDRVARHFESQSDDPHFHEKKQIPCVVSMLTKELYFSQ
#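 signal = Epi-absorbance of released pNA at 405 nm, two timepoints | assay system = Uncleavable procaspase-7 mutant enzyme | reagent = Ac-DEVD-pNA substrate, 400 µM as added | times = 1 h enzyme–compound preincubation and 2 h substrate reaction, both 25 °C | benchmarks = low DMSO alone, high DMSO plus 5 µM PC-7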
# CHT PAM: CHT positive allosteric modulators, primary screen, cell-based, membrane potential dye, choline EC20; CHT-expressing cells; hits give high values; LV-AA mutant CHT in HEK293 cells; B-score at 10 µM; actives 0.49% (n = 310,000); AID 488977, 2010;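 active = initial fluorescence not abnormally high and integrated response B-score, plate-corrected, over 3 SD above library mean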
# proCasp3 act: activators of human procaspase-3 D3A mutant, primary screen, biochemical, absorbance, PC-3 D3A mutant, single concentration | activation, % at 8.5 µM | recombinant procaspase-3 D3A, Ac-DEVD-pNA absorbance 405 nm | actives 0.11% (n = 330,000) | Caspase-3 (Homo sapiens), P42574;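 active = activation above the mean of all tested compounds plus 3 SD, cut at about 21% in these data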;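 also: 0% = DMSO alone and 100% = DMSO wells spiked with extra 5 µM PC-3 D3A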
# Target sequence (P42574 whole entry D9A/D28A/D175A): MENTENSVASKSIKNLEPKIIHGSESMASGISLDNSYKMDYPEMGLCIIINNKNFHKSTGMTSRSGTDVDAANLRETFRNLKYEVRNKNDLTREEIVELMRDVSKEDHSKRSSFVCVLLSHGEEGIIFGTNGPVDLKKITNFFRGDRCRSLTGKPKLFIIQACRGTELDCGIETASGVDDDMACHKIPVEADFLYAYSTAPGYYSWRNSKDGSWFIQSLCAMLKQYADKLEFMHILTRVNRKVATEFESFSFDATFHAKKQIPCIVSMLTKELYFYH
#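 Test system: Procaspase-3 D3A mutant, all three cleavage aspartates alanine | Dosing: Single dose, 8.5 µM nominal compound, 0.8% DMSO | Schedule: 1 h preincubation, 2 h reaction | Technique: 405 nm absorbance of p-nitroaniline, reads at 0 and 120 min | Repeats: One well per compound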
# CHT inh: inhibitors of human choline transporter CHT | High affinity choline transporter 1 (Homo sapiens), Q9GZV3 | CHT-expressing cells, membrane potential dye, choline response; hits give low values | B-score at 10 µM | actives 0.86% (n = 310,000);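 active = B-score over 3 SD under the library average, and starting fluorescence ratio not unusually high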;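 also: choline stimulus applied at its EC90 after an EC20 pre-addition; B-score computed on integrated fluorescence ratio after choline addition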
# * marks the source's active call; other numbers are inactive results; i = inactive; / = no result shown.
SMILES,proCasp7 act,CHT PAM,proCasp3 act,CHT inh
CCOC(=O)/C=C/S(=O)(=O)c1ccc(NC(C)=O)cc1,-25,i,-17,-5.5*
Cn1c(=O)[nH]c(=O)c2c1nc(SCC(=O)O)n2Cc1ccccc1,-11,i,-5,i
CCOc1ccc(C(=O)NCC(=O)N2CCN(c3ccccc3O)CC2)cc1,-2,i,8,i
COc1ccc(/C=C2\SC(=S)N(NC(=O)c3ccncc3)C2=O)cc1OC,2,i,-19,-8*
Cn1c2ccccc2c(=O)c2ccc(C#CC3(N)CCCCC3)cc21,-6,i,-6,i
Brc1ccc(CSc2nnc(-c3cccnc3)o2)cc1,11,i,-5,-6.3*
Cc1ccc(C(=O)NCc2ccccn2)cc1S(=O)(=O)N1CCCCC1,-2,i,4,i
CCOC(=O)C1(CCc2ccccc2)CCN(Cc2cccc3nccnc23)CC1,11,i,-7,-12*
CCN1C(c2ccccc2)C(C)C(=O)C(C)C1c1ccccc1 (stereo not given),9,8.6*,-5,i
O=C(CSCc1ccc(Cl)cc1)Nc1cc([N+](=O)[O-])ccc1O,-2,i,-7,-8.1*
Cc1ccc(CN(Cc2cc3cc4c(cc3[nH]c2=O)OCCO4)Cc2nnnn2Cc2ccco2)cc1,4,i,-8,i
CC1=NN(C(=O)c2csc(C)c2)C(O)(C(F)(F)F)C1 (stereo not given),1,i,-11,i
Cc1ccc2cc(C#N)c(N3CCCN(C(=O)C4CCCO4)CC3)nc2c1C (stereo not given),-20,i,-4,-6.1*
COc1cc(/C=N/NC(=O)Nc2ccccc2)ccc1OC(C)=O,11,i,3,i
COc1ccc(-c2cc(N)n(S(=O)(=O)c3c(F)c(F)c(F)c(F)c3F)n2)cc1OC,-3,i,-9,-7.7*
Cc1nn(-c2ccc([N+](=O)[O-])cc2)c2c1C(c1cccc(Br)c1)N1C(=N2)C(=O)Nc2ccccc21 (stereo not given),-1,i,-3,-6.6*
CC1CCN(Cc2c(C(=O)N/N=C/c3ccc(C(C)C)cc3)nnn2-c2nonc2N)CC1,-13,6.4*,-1,i
COc1ccc(C(=O)NNC2=C(C(=O)C(F)(F)F)CCC2)cc1,4,i,-5,i
O=C(OCC(=O)N1CCOCC1)c1ccc(Cl)cc1[N+](=O)[O-],7,i,-6,i
COC(=O)c1ccc2c(c1)C(C)(C)C(/C=C/c1ccc(O)cc1)=[N+]2C,-12,6.5*,-14,i
CC(=O)c1cccc(S(=O)(=O)Nc2cc(C(F)(F)F)ccc2N2CCOCC2)c1,9,/,6,/
Cc1c(Br)c(O)c(Br)c2sc(=O)oc12,-33,i,-23,-8.2*
COc1ccc(C(=O)NCCCCCCNC(=O)c2ccc(OC)cc2)cc1,10,i,-7,i
CCOc1ccc(C2=Nn3c(nnc3-c3ccccc3OC)SC2)cc1,-13,i,-10,-5.3*
O=C(CCNS(=O)(=O)c1ccccc1C(F)(F)F)NCCCc1ccccc1,11,/,2,/
SMILES,proCasp7 act,CHT PAM,proCasp3 act,CHT inh
CC1CCC(C(C)C)C(OC(=O)COC(=O)c2ccc(=O)[nH]c2)C1 (stereo not given),7,i,-4,i
O=C(C(=O)N1CCN(c2ccccc2)CC1)c1cn(CC(=O)N2CCCCCC2)c2ccccc12,-5,i,2,i
O=C1/C(=C\c2cccc([N+](=O)[O-])c2O)SC(=S)N1Cc1ccccc1,-30,i,-17,-8.4*
COc1ccc(-c2cc(-c3ccccc3)nc(N3CCCC3)n2)cc1OC,27*,i,10,i
CN(C)c1ccc(C(=O)c2ccc(N(C)C)c3ccccc23)cc1,0,10*,6,i
CN1c2ccccc2C(O)=C(C(=S)Nc2ccc(Cl)cc2)S1(=O)=O,-15,i,-9,i
Oc1ccccc1N=N/C(=N/Nc1ccccc1O)c1ccccc1,2,i,3,i
Cc1nnc(SCC(=O)Nc2sc3c(c2C(=O)c2ccccc2)CCCC3)s1,6,8.1*,0,i
Cc1onc(-c2ccccc2Cl)c1C(=O)Nc1cccc2cccnc12,4,i,2,i
CC1CCCCC1NC(=O)C(C)N1C(=O)c2ccccc2C1=O (stereo not given),0,/,3,/
O=C(Cn1cnc2sc3c(c2c1=O)CCCC3)NCC(=O)Nc1c(F)cc(F)cc1Br,4,i,2,i
Cc1nn(C)cc1S(=O)(=O)NCc1ccc2c(c1)OCO2,1,i,4,i
O=C(Cc1ccc(Br)cc1)c1ccc(O)cc1O,-1,i,-2,-6.7*
COc1ccc(Cl)cc1-c1nc(SCC(=O)N(C)C2CCS(=O)(=O)C2)n[nH]1 (stereo not given),-1,/,1,/
CSCC(C)N1CCC(Oc2cccc(C(=O)NCc3ccccn3)c2)CC1 (stereo not given),1,i,1,-17*
Cc1cc(C)c2ccc(C)[n+]([O-])c2c1O,-7,i,-7,-20*
COc1cc([N+](=O)[O-])cc(/C=C2/SC(=S)N(Cc3ccccc3)C2=O)c1O,-26,i,-10,-5.8*
COc1ccc(CCN2CCCn3c2nc2c3c(=O)n(CC(C)C)c(=O)n2C)cc1OC,/,i,/,i
COCCCN1C(=O)c2ccc(C(=O)NCc3ccccn3)cc2C1=O,13,i,4,i
COc1ccccc1CNS(=O)(=O)c1ccc(-c2cc(C)no2)cc1,-1,6.4*,-3,i
CCOc1ccc(NS(=O)(=O)c2cc(NC(=O)CCS(=O)(=O)c3ccc(C)cc3)ccc2OC)cc1,0,i,-2,-5.1*
Cc1ccc(-n2nc3c(=O)n(C(C)C(=O)NCCc4cccs4)nc(C)c3c2C)cc1 (stereo not given),1,i,-13,-5.5*
CCN(CC)CCCNc1nc(SC)nc2sc3c(c12)CCN(C)C3,7,7.1*,0,i
CCOC(=O)Cn1c2ccc(C)cc2c2nc(C)sc21,1,i,-4,i
Cc1ccc(N(CC(=O)N/N=C/c2cc(C)n(-c3ccccc3C)c2C)S(C)(=O)=O)cc1,-4,i,5,-7*
O=C(COC(=O)C1CC2CCCC(C1)C2=O)Nc1ccccc1 (stereo not given),2,/,-8,/
Cc1cc(CSC(=N)N)c(CSC(=N)N)cc1C,-7,12*,5,i
COc1ccccc1NS(=O)(=O)c1cc(C(=O)NCc2cccnc2)ccc1C,4,i,1,i
c1ccc(CSc2nnc(-c3cccnc3)o2)cc1,9,i,8,i
